Results on 1 compound are retold here after ChEMBL document CHEMBL4732088, “Identification and optimization of piperlongumine analogues as potential antioxidant and anti-inflammatory agents via activation of Nrf2” (Eur J Med Chem, 2021).

SMILES strings stand for the structures. The source made the active and inactive calls. No cut-off for these calls is given here.

The target of experiment [1] is T1, Nuclear factor erythroid 2-related factor 2 (Mus musculus) (UniProt Q60795).
T1 sequence (whole entry): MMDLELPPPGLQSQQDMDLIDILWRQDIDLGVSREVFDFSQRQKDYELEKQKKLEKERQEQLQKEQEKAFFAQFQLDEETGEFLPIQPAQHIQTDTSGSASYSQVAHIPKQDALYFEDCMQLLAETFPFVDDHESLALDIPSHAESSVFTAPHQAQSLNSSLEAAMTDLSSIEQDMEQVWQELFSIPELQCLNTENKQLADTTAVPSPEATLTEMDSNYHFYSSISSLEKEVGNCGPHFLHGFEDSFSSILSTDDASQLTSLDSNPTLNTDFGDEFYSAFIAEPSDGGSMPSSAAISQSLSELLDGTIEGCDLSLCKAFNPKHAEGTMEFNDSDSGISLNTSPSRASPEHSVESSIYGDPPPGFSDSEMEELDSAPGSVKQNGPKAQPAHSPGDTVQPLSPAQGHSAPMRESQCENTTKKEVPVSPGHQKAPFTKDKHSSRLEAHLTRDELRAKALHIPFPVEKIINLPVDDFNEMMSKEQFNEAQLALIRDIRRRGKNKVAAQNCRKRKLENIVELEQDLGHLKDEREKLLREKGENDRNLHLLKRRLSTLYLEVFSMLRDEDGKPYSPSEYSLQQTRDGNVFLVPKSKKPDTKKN
Description: Activation of Nrf2 in mouse BV2 cells assessed as upregulation of Nrf2 protein expression after 24 hrs by Western blot analysis. The class given is cell-based. The following applies: BV-2, filed as activator, dose 5-20 µM. The gist of the method: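 BV2 microglia exposed to compound for 24 h over a concentration series; Nrf2, NQO1, HO-1, TrxR1, GCLM and GCLC protein levels read by Western blot.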

Experiment [2] has as its target T2, Nuclear factor erythroid 2-related factor 2 (Rattus norvegicus) (UniProt O54968).
T2 sequence (whole entry): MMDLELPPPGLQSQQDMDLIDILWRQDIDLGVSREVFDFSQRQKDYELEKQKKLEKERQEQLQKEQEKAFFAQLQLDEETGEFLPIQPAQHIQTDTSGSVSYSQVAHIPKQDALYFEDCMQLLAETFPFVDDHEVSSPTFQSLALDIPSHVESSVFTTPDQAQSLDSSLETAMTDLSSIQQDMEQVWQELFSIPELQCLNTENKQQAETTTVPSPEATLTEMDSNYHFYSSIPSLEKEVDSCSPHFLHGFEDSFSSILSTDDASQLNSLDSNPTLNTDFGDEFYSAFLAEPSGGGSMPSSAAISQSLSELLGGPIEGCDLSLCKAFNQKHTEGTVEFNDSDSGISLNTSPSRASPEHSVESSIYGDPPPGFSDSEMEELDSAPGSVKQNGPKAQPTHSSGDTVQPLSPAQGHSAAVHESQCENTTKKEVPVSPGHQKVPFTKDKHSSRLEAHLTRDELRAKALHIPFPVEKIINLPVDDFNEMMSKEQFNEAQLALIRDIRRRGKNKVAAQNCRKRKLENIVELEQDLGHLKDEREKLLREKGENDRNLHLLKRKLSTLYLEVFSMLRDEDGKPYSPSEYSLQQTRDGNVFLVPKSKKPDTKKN
Kind of experiment: Activation of Nrf2 in rat PC12 cells assessed as increase in TrxR1 protein level after 24 hrs by Western blot analysis. The class given is cell-based. The settings on record: PC-12, filed as activator, dose 5-20 µM. The gist of the method:
(§1)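 PC12 cells treated with compound for 24 h at rising concentrations; NQO1, HO-1, TrxR1, GCLM, GCLC protein detected by Western blot.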

For experiment [3], the system named is PC-12. Description: Protection against 6-OHDA-induced apoptosis in rat PC12 cells assessed as viable cells at 20 uM incubated for 24 hrs by annexin V FITC/propidium iodide staining based flow cytometry (reference value: 72.0 %). The class given is functional. The following applies: read-out: Activity.
The target in experiment [4] is T1, Nuclear factor erythroid 2-related factor 2 (Mus musculus). Description: Activation of Nrf2 in mouse BV2 cells assessed as inhibition of LPS-induced IL-6 production at 5 to 20 uM by ELISA. The class given is cell-based. The settings on record: BV-2, filed as activator, dose 5-20 µM. The gist of the method:
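BV2 microglia pretreated with compound, then LPS-stimulated; IL-6 quantified by ELISA kit; mean ± SD, n = 3.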
(ELISA stands for enzyme-linked immunosorbent assay.)

The target of experiment [5] is T2, Nuclear factor erythroid 2-related factor 2 (Rattus norvegicus). Description: Activation of Nrf2 in rat PC12 cells assessed as increase in GCLC protein level at 20 uM after 24 hrs by Western blot analysis. The class given is cell-based. The settings on record: PC-12, filed as activator. In general terms: In western blotting, separated proteins are transferred to a membrane and probed.

Experiment [6] deals with PC-12. Kind of experiment: Protection against H2O2-induced apoptosis in rat PC12 cells assessed as necrotic cells at 20 uM incubated for 24 hrs by annexin V FITC/propidium iodide staining based flow cytometry (reference value: 0.6 %). The class given is functional. A general note: In flow cytometry, cells or beads pass a laser one at a time.
In experiment [7] the test system is PC-12. Description: Protection against 6-OHDA-induced apoptosis in rat PC12 cells assessed as viable cells at 5 uM incubated for 24 hrs by annexin V FITC/propidium iodide staining based flow cytometry (reference value: 72.0 %). Format: functional. The settings on record: read-out: Activity.
In experiment [8] the target is T2, Nuclear factor erythroid 2-related factor 2 (Rattus norvegicus). Kind of experiment: Activation of Nrf2 in rat PC12 cells assessed as increase in HO-1 protein level at 20 uM after 12 hrs by Western blot analysis. The class given is cell-based. The settings on record: PC-12, filed as activator.
Experiment [9] has as its system PC-12. Kind of experiment: Protection against 6-OHDA-induced apoptosis in rat PC12 cells assessed as late apoptotic cells at 5 uM incubated for 24 hrs by annexin V FITC/propidium iodide staining based flow cytometry (reference value: 7.6 %). Format: functional.
In experiment [10] the test system is PC-12. Description: Neuroprotective activity against H2O2-induced cell death in rat PC12 cells at 20 uM preincubated for 30 mins in presence of brusatol followed by H2O2 stimulation and measured after 24 hrs by MTT assay. The settings on record: time 24.5 hrs. The class given is functional, cell-based. The gist of the method:
(§2)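 PC12 cells incubated 30 min with compound (20 μM) plus brusatol (10 nM) or ZnPP (10 nM), then insult for 24 h (H₂O₂ stated as 150 μM); viability by MTT.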

Experiment [11] has as its system PC-12. Kind of experiment: Protection against 6-OHDA-induced apoptosis in rat PC12 cells assessed as viable cells at 10 uM incubated for 24 hrs by annexin V FITC/propidium iodide staining based flow cytometry (reference value: 72.0 %). Format: functional. The settings on record: read-out: Activity.
A short description of experiment [12]: Antioxidant activity assessed as DPPH radical scavenging activity. The class given is functional.
The subject of experiment [13] is PC-12. Kind of experiment: Neuroprotective activity against H2O2-induced cell death in rat PC12 cells assessed as cell viability at 20 uM preincubated for 30 mins in presence of ZNPP followed by H2O2 stimulation and measured after 24 hrs by MTT assay. Format: functional, cell-based. The settings on record: time 24.5 hrs. The gist of the method:
as §2

The target of experiment [14] is T2, Nuclear factor erythroid 2-related factor 2 (Rattus norvegicus). Description: Activation of Nrf2 in rat PC12 cells assessed as increase in HO-1 protein level after 24 hrs by Western blot analysis. The class given is cell-based. The settings on record: PC-12, filed as activator, dose 5-20 µM. The gist of the method: as §1
Experiment [15] concerns PC-12. Description: Protection against H2O2-induced apoptosis in rat PC12 cells assessed as late apoptotic cells at 20 uM incubated for 24 hrs by annexin V FITC/propidium iodide staining based flow cytometry (reference value: 16.2 %). Format: functional.
Experiment [16] deals with PC-12. Kind of experiment: Neuroprotective activity against H2O2-induced cell damage in rat PC12 cells assessed as cell viability at 20 uM after 24 hrs by MTT assay (reference value: 46 +/- 4.12 %). Format: functional. The settings on record: read-out: Activity.
In experiment [17] the test system is PC-12. Description: Protection against 6-OHDA-induced apoptosis in rat PC12 cells assessed as early apoptotic cells at 20 uM incubated for 24 hrs by annexin V FITC/propidium iodide staining based flow cytometry (reference value: 19.2 %). The class given is functional.

With `CCN(C)C(=O)N1CCN(C(=O)/C=C/c2ccc(F)cc2)C1=O`, the Activity entry in experiment [1] was “Dose-dependent effect”; in experiment [2], “Dose-dependent effect”; in the experiment on PC-12 [6], 0.3%; in the experiment on PC-12 [9], 6.4%; in experiment [14], “Dose-dependent effect”; in the experiment with PC-12 [15] it was 3.7%. Moreover, the Activity in the experiment with PC-12 [17] is 5.2%. Besides, the values for the viability at 20 µM with PC-12 [3] and in the experiment on PC-12 [16] were 89% and 75%, respectively. Further, the result in experiment [4], in experiment [5] and in experiment [8] was Active. Also, the viability at 5 µM with PC-12 [7] was 81.5%. Besides, the outcome (with PC-12 [10]; in experiment [12]; with PC-12 [13]) was inactive. The viability at 10 µM with PC-12 [11] was found to be 85.4%.
